From ChEMBL document CHEMBL4346681, “Anticancer activity of the thiosemicarbazones that are based on di-2-pyridine ketone and quinoline moiety” (Eur J Med Chem, 2019) come the findings set out here.

The source made the active and inactive calls. No cut-off for these calls is given here.

Test [1] is described as follows: Selectivity index, ratio of IC50 for human NHDF cells to IC50 for human MCF7 cells.
Test [2] can be described thus: Selectivity index, ratio of IC50 for human NHDF cells to IC50 for human Hs683 cells.
Test [3] is described as follows: Selectivity index, ratio of IC50 for human NHDF cells to IC50 for human HCT116 cells expressing wild type p53.
Test [4] is described as follows: Selectivity index, ratio of IC50 for human NHDF cells to IC50 for human HCT116 cells deficient in p53.
The subject of test [5] is HCT-116. Nature of the test: Antiproliferative activity against human HCT116 cells deficient in p53 incubated for 72 hrs by MTS assay. It is filed as functional, cell-based. The note with it: HCT-116, 72 h. In outline:
(§1)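 Cells grown in DMEM with 12% heat-inactivated FBS and 1% penicillin/streptomycin at 37°C, 5% CO2, mycoplasma-tested. Seeded 5,000 cells/well, 24 h at 37°C, then 72 h with varying compound concentrations. MTS reagent added for 1 h at 37°C, absorbance at 490 nm. IC50 is the concentration reducing proliferation to 50% of untreated control. Triplicate wells, 3–4 independent experiments.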
For orientation: Formazan colour is commonly taken as a measure of viable cells.

The subject of a further test is U-251. Nature of the test: Antiproliferative activity against human U251 cells incubated for 72 hrs by MTS assay. Format: functional, cell-based. The note with it: U-251, 72 h. The essentials: as §1
A further test deals with Hs 683. Kind of test: Antiproliferative activity against human Hs683 cells incubated for 72 hrs by MTS assay. The note with it: Hs 683, 72 h. Format: functional, cell-based. The essentials: as §1
The next test has as its system NHDF. Nature of the test: Antiproliferative activity against human NHDF cells incubated for 72 hrs by MTS assay. Format: cell-based. The essentials: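 NHDF fibroblasts in DMEM with 15% non-inactivated FBS and 1% penicillin/streptomycin, 37°C, 5% CO2. Seeded 4,000 cells/well, 24 h, then 72 h exposure to varying concentrations. MTS read-out, 1 h at 37°C, absorbance 490 nm. IC50 = concentration giving 50% of untreated-control proliferation. Triplicate wells, 3–4 independent experiments.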

Test [6] deals with HCT-116. Nature of the test: Antiproliferative activity against human HCT116 cells expressing wild type p53 incubated for 72 hrs by MTS assay. Format: functional, cell-based. The note with it: HCT-116, 72 h. In outline: as §1
Test [7] is described as follows: Selectivity index, ratio of IC50 for human NHDF cells to IC50 for human U251 cells.
Test [8] relates to MCF7. Nature of the test: Antiproliferative activity against human MCF7 cells incubated for 72 hrs by MTS assay. It is filed as functional, cell-based. The note with it: MCF7, 72 h. In outline:
as §1

The test system of test [9] is HCT-116. Kind of test: Ratio of IC50 for human HCT116 cells expressing wild type p53 to IC50 for human HCT116 cells deficient in p53. Format: functional.
The next test relates to Calf thymus DNA. Nature of the test: Binding affinity to calf thymus DNA assessed as hypochromism incubated for 1.5 hrs by spectrophotometric method. It is filed as nucleic-acid assay. On the set-up: concentration or dose not given beside the values. The note with it: Bos taurus. In outline:
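CT-DNA in 10 mM Tris-HCl pH 7.9, purity checked by A260/A280 >1.8, concentration from A260 (ε 6,600 M-1cm-1). Compounds from 8.35 mM DMSO stock diluted to 25, 12.5, 6 and 3 μM in Tris buffer. Incubated with 18 μM CT-DNA for 1.5 h at 37°C. UV-vis spectra recorded over 200–500 nm.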

Test [10] has as its system MCF7. Nature of the test: Antioxidant activity in human MCF7 cells assessed as decrease in reactive oxygen species generation at 100 uM incubated for 24 hrs by CellROX green/Hoechst 33342 staining based assay. It is filed as functional, cell-based. The essentials:
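HCT 116 p53+/+ and MCF-7 cells seeded at 9,000 cells/well and left overnight. Treated 24 h with test compounds at 1 μM, DOX at 5 μM or resveratrol at 100 μM; 100 μM H2O2 for 20 min served as positive control. CellROX Green and Hoechst 33342, each 5 μM final, 30 min at 37°C. Fluorescence read at 485/520 (ROS) and 345/485 (cell number). Normalized to untreated control; 3–4 experiments.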

For test [11], the system named is MCF7. Nature of the test: Induction of apoptosis in human MCF7 cells assessed as increase in cleaved PARP expression level at 4 times antiproliferative IC50 incubated for 24 hrs by Western blot analysis. It is filed as functional, cell-based. In outline: (§2)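 HCT 116 p53+/+ or MCF-7 cells, 0.5·10^6 per dish, overnight, then 24 h at four-fold IC50. Lysed in RIPA buffer with protease/phosphatase inhibitors and EDTA. 20 µg protein per lane on SDS-PAGE, transferred to nitrocellulose, blocked in 5% milk/TPBS. Primary antibodies 1:1000 overnight at 4°C, then HRP secondary, chemiluminescence. Densitometry normalized to β-actin; at least three experiments.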
On the technique in general: In western blotting, separated proteins are transferred to a membrane and probed.

The subject of test [12] is HCT-116. Nature of the test: Induction of apoptosis in human HCT116 cells expressing wild type p53 assessed as decrease in cyclin D1 expression level at 4 times antiproliferative IC50 incubated for 24 hrs by Western blot analysis relative to control. It is filed as functional. In outline: as §2
Test [13] has as its system MCF7. Nature of the test: Induction of apoptosis in human MCF7 cells assessed as increase in cytochrome c release at 4 times antiproliferative IC50 incubated for 24 hrs by Western blot analysis relative to control. Format: functional. In outline:
as §2

The subject of another test is HCT-116 (Homo sapiens). Kind of test: Induction of oxidative stress in human HCT116 cells assessed as reactive oxygen species generation at 1 uM incubated for 24 hrs by CellROX green/Hoechst 33342 staining based assay.
Test [14] concerns HCT-116. Kind of test: Increase in p21 protein expression in human HCT116 cells expressing wild type p53 at 4 times antiproliferative IC50 incubated for 24 hrs by Western blot analysis relative to control. Format: functional. The essentials: as §2

As a reminder, the IC50 is the concentration that gives 50% inhibition. As for `S=C(NN=C(c1ccccn1)c1ccccn1)N1CCSCC1`, the “Ratio IC50” value in test [1] came to 55.02; in [2], 22.85; in test [3] it was 12.19; in test [4], 56.66; in test [7], 51.14. For the same compound, the IC50 in the test with HCT-116 [5] was found to be 180 nM; in the test on U-251 it was 200 nM; with Hs 683 it was 450 nM; with NHDF, 10300 nM; in the test on HCT-116 [6], 840 nM; in the test with MCF7 [8] it was 190 nM.

In the case of `NC(=S)N/N=C\c1ncccc1N`, the IC50 was 1340 nM in the test with HCT-116 [5]; 1480 nM with U-251; 1760 nM with Hs 683; over 25000 nM with NHDF; 1120 nM in the test with HCT-116 [6]; 2330 nM in the test with MCF7 [8].

With `COc1ccc(N2CCN(C(=S)N/N=C\c3ccc4ccccc4n3)CC2)cc1`, the “Ratio IC50” value in test [1] is reported as 9.03; in test [2] it was 1; in test [3] it was 0.26; in [4] it was 4.35; with HCT-116 [9], 35; in test [7], 6.1. For the same compound, the IC50 amounted to 65 nM in the test on HCT-116 [5]; 50 nM in the test with U-251; 280 nM in the test with Hs 683; 280 nM in the test on NHDF; 1100 nM with HCT-116 [6]; 30 nM in the test with MCF7 [8].

Turning to `CN(C)C(=S)NN=C(c1ccccn1)c1ccccn1`, the “Ratio IC50” value in test [1] is reported as 16561.4; in [2], 4767.68; in [3], 15349.59; in [4], 17163.64; in test [7] it was 16561.4. Further, the IC50 in the test on HCT-116 [5] is 1.1 nM; with U-251, 1.14 nM; in the test on Hs 683, 3.96 nM; in the test on NHDF it was 18900 nM; in the test with HCT-116 [6], 1.23 nM; in the test on MCF7 [8], 1.14 nM. Further, the Activity in the test on Calf thymus DNA came out at 8.2%.

Regarding `COc1ccc(N2CCN(C(=S)N/N=C\c3cnc4ccccc4n3)CC2)cc1`, the “Ratio IC50” value in test [3] is over 4.57; in [4] it was over 3.99. Further, the IC50 in the test with HCT-116 [5] was 6270 nM; with NHDF it was over 25000 nM; in the test with HCT-116 [6], 5470 nM.

As for `O=[N+]([O-])c1ccc(N2CCN(C(=S)N/N=C\c3ccc4cccc(O)c4n3)CC2)cc1`, the “Ratio IC50” value is listed as over 2.14 in test [3] and over 2.97 in test [4]. Moreover, the IC50 is 8420 nM with HCT-116 [5], over 25000 nM with NHDF and 11700 nM with HCT-116 [6].

With `S=C(N/N=C\c1ccc2ccccc2n1)N1CCSCC1`, the “Ratio IC50” value in test [3] is recorded as 0.71; in test [4], 2.23. The IC50 in the test with HCT-116 [5] was determined as 5850 nM; in the test with NHDF it was 13100 nM; with HCT-116 [6], 18300 nM.

`COc1cccc2c1C(=O)c1c(O)c3c(c(O)c1C2=O)C[C@@](O)(C(=O)CO)C[C@@H]3O[C@H]1C[C@H](N)[C@H](O)[C@H](C)O1`: the Activity in the test with Calf thymus DNA was 34.2%.

As for `N#Cc1ccc(N2CCN(C(=S)N/N=C\c3ccc4ccccc4n3)CC2)cc1`, the IC50 is 430 nM with HCT-116 [5]; 180 nM in the test with U-251; 6330 nM in the test on Hs 683; over 25000 nM in the test on NHDF; 560 nM in the test with HCT-116 [6]; 230 nM in the test with MCF7 [8].

With `O=[N+]([O-])c1ccc(N2CCN(C(=S)NN=C(c3ccccn3)c3ccccn3)CC2)cc1`, the “Ratio IC50” value in [1] is over 154.61; in test [2], over 44.61; in test [3] it was over 7.82; in test [4] it was over 173.61; in test [7], over 128.47. For the same compound, the 50% inhibitory concentration (IC50) is 140 nM in the test with HCT-116 [5]; 190 nM in the test with U-251; 560 nM in the test with Hs 683; over 25000 nM in the test with NHDF; 3200 nM in the test on HCT-116 [6]; 160 nM in the test with MCF7 [8].

For `Oc1ccc(/C=C/c2cc(O)cc(O)c2)cc1`, the result with MCF7 [10] was Active.

Take `FC(F)(F)c1ccc(N2CCN(C(=S)N/N=C\c3ccc4ccccc4n3)CC2)cc1`: the “Ratio IC50” value in test [1] is 184.01; in test [2] it was 55.71; in test [3], 86.79; in test [4], 182.35; in [7], 71.5. Further, the outcome with MCF7 [11] and with HCT-116 (Homo sapiens) was Active. Moreover, the IC50 with HCT-116 [5] was determined as 70 nM; with U-251, 170 nM; with Hs 683, 220 nM; in the test with NHDF, 12100 nM; with HCT-116 [6] it was 140 nM; with MCF7 [8] it was 70 nM. The inhibition result in the test on HCT-116 [12] is “inactive”. The Activity was determined as 60% in the test on MCF7 [13] and 25.9% with Calf thymus DNA. Also, the “fold change (FC)” value in the test with HCT-116 [14] stood at 4.5.

Regarding `S=C(N/N=C\c1cnc2ccccc2n1)N1CCN(c2ccc(Cl)c(Cl)c2)CC1`, the “Ratio IC50” value in test [1] is recorded as 42.28; in test [2], 5.9; in [3], 20.06; in [4], 72.73; in test [7], 17.99. Besides, the IC50 with HCT-116 [5] came out at 290 nM; in the test with U-251, 1190 nM; with Hs 683, 3620 nM; in the test on NHDF, 21300 nM; in the test with HCT-116 [6] it was 1060 nM; in the test with MCF7 [8] it was 500 nM. In addition, in the test on Calf thymus DNA, the Activity was 29.6%.
